Measurements: ChEMBL document CHEMBL5104115, “Design, synthesis of novel triptolide-glucose conjugates targeting glucose Transporter-1 and their selective antitumor effect” (Eur J Med Chem, 2022)
pIC50: −log10 of the molar value. Calls of active or inactive are those of the source. No cut-off for these calls is given here.

How the values were obtained:
[1] = Cytotoxicity against HUVEC incubated for 72 hrs by MTT assay; type: toxicity, cell-based; conditions: human, HUVEC cells
Method in brief: (§1)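 Cells seeded at 4000/well, incubated overnight, then exposed to a range of concentrations, or DMSO vehicle, for 72 h. MTT (5 mg/mL solution) added for 4 h and formazan dissolved in DMSO. Absorbance read at 570 nm, and IC50 derived from the curves. Tumor lines were grown in RPMI 1640; HUVEC, HaCaT and LO2 were grown in DMEM, each with 10% FBS at 37 °C and 5% CO2.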

[2] = system: NCI-H460; test: Induction of apoptosis in human NCI-H460 cells assessed as early apoptotic cells at 50 uM measured after 48 hrs by Annexin V-FITC/PI staining method (reference value: 3.26%); type: functional
[3] = system: NCI-H1975; test: Cytotoxicity against Glut1 knocked down human NCI-H1975 cells transfected with KDV assessed as decrease in cell viability incubated for 72 hrs by MTT assay; type: functional, cell-based; conditions: NCI-H1975, 72 h
Method in brief: (§2)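 Stable Glut-1 knockdown (KD1, KD2, vector KD V) or overexpression (OE, vector OE V) NCI-H1975 cells made by 12 h lentiviral infection, 72 h culture, then 14 days puromycin selection; Glut-1 confirmed by Western blot. Cells seeded at 4000/well overnight, dosed over a concentration range or DMSO for 72 h. MTT read at 570 nm; IC50 from ≥3 replicates.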

[4] = system: NCI-H1975; test: Cytotoxicity against human NCI-H1975 cells transfected with OE overexpressing Glut1assessed as decrease in cell viability incubated for 72 hrs by MTT assay; type: functional, cell-based; conditions: NCI-H1975, 72 h; method in brief: as §2
[5] = system: NCI-H1975; test: Antitumor activity against human NCI-H1975 cells xenografted in BALB/c nude mouse assessed as tumor growth inhibition at 2 mg/kg, ip, qd for 2 weeks relative to control; conditions: NCI-H1975, 336 h, read-out: TGI
[6] = system: MDA-MB-231; test: Cytotoxicity against human MDA-MB-231 cells incubated for 72 hrs by MTT assay; type: functional, cell-based; conditions: MDA-MB-231, 72 h; method in brief: as §1
[7] = Toxicity in BALB/c nude mouse xenografted with human NCI-H1975 cells assessed as morphological change in lung at 1 to 2 mg/kg administered ip, qd for 2 weeks; conditions: in vivo, 336 h
[8] = system: NCI-H460; test: Down regulation of RNA polymerase II in human NCI-H460 cells measured after 48 hrs by Western blotting analysis; type: functional, cell-based
Method in brief: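 NCI-H460 cells treated for 48 h, harvested by trypsinization and lysed on ice in NP-40 buffer (50 mmol/L Tris pH 8.0, 150 mmol/L NaCl, 1% NP-40). Protein quantified by BCA and resolved by SDS-PAGE. Blots probed for RNA Pol II (1:1000), with GAPDH as loading control, and detected by chemiluminescence.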

[9] = system: HT-29; test: Cytotoxicity against human HT-29 cells incubated for 72 hrs by MTT assay; type: functional, cell-based; conditions: HT-29, 72 h; method in brief: as §1
[10] = Toxicity in BALB/c nude mouse xenografted with human NCI-H1975 cells assessed as decreased spermatogenic cells at 2 mg/kg administered ip, qd for 2 weeks; conditions: in vivo, 336 h
[11] = Cytotoxicity against HUVEC transfected with OE overexpressing Glut1assessed as decrease in cell viability incubated for 72 hrs by MTT assay; type: toxicity, cell-based; conditions: human, HUVEC cells transfected with OE overexpressing Glut1
Method in brief: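 HUVEC kept in DMEM with 10% FBS, made to overexpress Glut-1 (OE) or carry vector (OE V) by lentiviral infection and puromycin selection for 14 days, with Western blot check. Seeded at 4000 cells/well, treated over a concentration range or DMSO for 72 h, then MTT at 570 nm. IC50 taken from at least three replicates.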

[12] = system: NCI-H460; test: Induction of mitochondrial membrane potential loss in human NCI-H460 cells by flow cytometric analysis; type: functional, cell-based
Method in brief: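 Treated NCI-H460 cells suspended in 1% BSA DPBS and stained with TMRE (from a 1 mM stock) for 20 min in the dark. Cells then washed and resuspended in 1% BSA DPBS. Relative TMRE fluorescence intensity taken as the readout of membrane potential.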

[13] = system: SW-620; test: Cytotoxicity against human SW-620 cells incubated for 72 hrs by MTT assay; type: functional, cell-based; conditions: SW-620, 72 h; method in brief: as §1
[14] = system: NCI-H1975; test: Cytotoxicity against human NCI-H1975 cells transfected with OE V overexpressing Glut1assessed as decrease in cell viability incubated for 72 hrs by MTT assay; type: functional, cell-based; conditions: NCI-H1975, 72 h; method in brief: as §2
[15] = Toxicity in BALB/c nude mouse xenografted with human NCI-H1975 cells assessed as diarrhea at 1 to 2 mg/kg administered ip, qd for 2 weeks; conditions: in vivo, 336 h
[16] = system: NCI-H1975; test: Antitumor activity against human NCI-H1975 cells xenografted in BALB/c nude mouse assessed as tumor growth inhibition at 1 mg/kg, ip, qd for 2 weeks relative to control; conditions: NCI-H1975, 336 h, read-out: TGI
[17] = system: NCI-H460; test: Induction of apoptosis in human NCI-H460 cells assessed as late apoptotic cells at 1 uM measured after 48 hrs by Annexin V-FITC/PI staining method (reference value: 8.47%); type: functional
[18] = Toxicity in BALB/c nude mouse xenografted with human NCI-H1975 cells assessed as reduction of cytoplasmic vacuoles at 2 mg/kg administered ip, qd for 2 weeks; conditions: in vivo, 336 h
[19] = system: NCI-H460; test: Induction of apoptosis in human NCI-H460 cells assessed as late apoptotic cells at 20 uM measured after 48 hrs by Annexin V-FITC/PI staining method (reference value: 8.47%); type: functional
[20] = Toxicity in BALB/c nude mouse xenografted with human NCI-H1975 cells assessed as morphological change in kidney at 1 to 2 mg/kg administered ip, qd for 2 weeks; conditions: in vivo, 336 h
[21] = Toxicity in BALB/c nude mouse xenografted with human NCI-H1975 cells assessed as loss of body weight at 1 to 2 mg/kg administered ip, qd for 2 weeks measured every 3 days; conditions: in vivo, 336 h
[22] = Drug distribution in NCI-H1975 tumor bearing nude mouse model assessed as tumor to liver ratio of triptolide metabolite at 2 mg/kg, iv by LC-MS analysis; type: ADME, organism-based; conditions: in vivo
Method in brief: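 NCI-H1975 xenograft mice, tumors about 500 mm3, 3 per group, fasted 12 h with water available. Given 2 mg/kg iv and sacrificed 1 h later. Heart, liver, lung, kidney and tumor weighed and flash-frozen. 1.0 g tissue homogenized in 2.0 mL saline, methanol-precipitated, reconstituted. Parent, triptolide succinate and triptolide measured by LC-MS; tumor/organ ratios calculated.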

[23] = Stability in mouse serum assessed as unchanged fraction measured after 72 hrs by HPLC analysis relative to control; type: ADME, cell-free; conditions: read-out: Stability
Method in brief: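 15 µM test agent incubated with human or mouse serum at 37 °C for 0, 0.5, 1, 8, 12, 18, 60 and 72 h. Samples stored at −80 °C, protein precipitated with 200 µL methanol, vortexed and sonicated 5 min. Intact agent and released triptolide measured by HPLC at 220 nm, in duplicate.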

In the case of `CC(C)[C@]12O[C@H]1[C@@H]1O[C@]13[C@]1(O[C@H]1C[C@H]1C4=C(CC[C@@]13C)C(=O)OC4)[C@@H]2OC(=O)CCC(=O)O[C@H]1C(O)O[C@H](CO)[C@@H](O)[C@@H]1O` (stereo partly drawn), the IC50 at 72 h [1] was 8550 nM, the Activity [2] was 50.2% and the pIC50 [3] was 5.54. For the same molecule, the pIC50 [4] was 5.61, the inhibition in vivo at 2 mg/kg [5] was 90.4% and the pIC50 [6] was 5.70. For the same molecule, the Activity [7] was “Non-Toxic”, the Activity [8] was “Active” and the pIC50 [9] was 5.66. For the same molecule, the Activity [10] was “Toxic”, the IC50 at 72 h [11] was 3170 nM and the Activity [12] was “Active”. For the same molecule, the pIC50 [13] was 5.76, the pIC50 [14] was 5.28 and the Activity [15] was “Non-Toxic”. The inhibition in vivo at 1 mg/kg [16] was 75.4%, the Activity [17] was 7.68% and the Activity [18] was “Toxic”. For the same molecule, the Activity [19] was 27.4%, the Activity [20] was “Non-Toxic” and the Activity [21] was “Non-Toxic”. It also gave a Ratio [22] of 9.3 and a remaining at 72 h [23] of 66%.
